Measured values as given in ChEMBL document CHEMBL1817577, “Pachastrissamine (jaspine B) and its stereoisomers inhibit sphingosine kinases and atypical protein kinase C” (Bioorg Med Chem, 2011).

How the values were obtained:
[1] = molecular target: Protein kinase C alpha type (Homo sapiens) (UniProt P17252); test: Inhibition of N-terminal GST-fused PKCalpha (1-672) expressed in baculovirus expression system at 30 uM after 1 hr by off-chip mobility shift assay relative to control
In short: (§1)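 Enzymes purified by glutathione sepharose. DMSO compound stock diluted fourfold into 20 mM HEPES pH 7.5, 0.01% Triton X-100, 2 mM DTT, with phosphatidylserine (50 μg/mL), diacylglycerol (5 μg/mL) and 50 μM CaCl2. Reaction: 1 μM PKCθ substrate peptide (N-FL), 25 μM ATP, 5 mM MgCl2, 1 h at room temperature (n = 2). Read-out is electrophoretic P/(P+S) ratio, normalized to no-enzyme and no-inhibitor controls.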

[2] = molecular target: Protein kinase C beta type (Homo sapiens) (UniProt P05771); test: Inhibition of N-terminal GST-fused PKCbeta1 (1-671) expressed in baculovirus expression system at 30 uM after 1 hr by off-chip mobility shift assay relative to control; in short: as §1
[3] = molecular target: Protein kinase C theta type (Homo sapiens) (UniProt Q04759); test: Inhibition of N-terminal GST-fused PKCtheta (1-706) expressed in baculovirus expression system at 30 uM after 1 hr by off-chip mobility shift assay relative to control
In short: (§2)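 Buffer is HEPES pH 7.5 (20 mM), 0.01% Triton X-100, 2 mM DTT, with phosphatidylserine (50 μg/mL) and diacylglycerol (5 μg/mL) but no CaCl2. Reaction: 1 μM PKCθ substrate (N-FL), 25 μM ATP, 5 mM MgCl2, 1 h at room temperature, n = 2. Read-out is electrophoretic separation, P/(P+S) ratio, controls as 0% and 100% inhibition.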

[4] = molecular target: Protein kinase C eta type (Homo sapiens) (UniProt P24723); test: Inhibition of N-terminal GST-fused PKCeta (1-683) expressed in baculovirus expression system at 30 uM after 1 hr by off-chip mobility shift assay relative to control; in short: as §2
[5] = molecular target: T1, Protein kinase C zeta type (Homo sapiens) (UniProt Q05513); test: Inhibition of N-terminal GST-fused PKCzeta (1-592) expressed in baculovirus expression system at 30 uM after 1 hr by off-chip mobility shift assay relative to control
T1 sequence (whole entry): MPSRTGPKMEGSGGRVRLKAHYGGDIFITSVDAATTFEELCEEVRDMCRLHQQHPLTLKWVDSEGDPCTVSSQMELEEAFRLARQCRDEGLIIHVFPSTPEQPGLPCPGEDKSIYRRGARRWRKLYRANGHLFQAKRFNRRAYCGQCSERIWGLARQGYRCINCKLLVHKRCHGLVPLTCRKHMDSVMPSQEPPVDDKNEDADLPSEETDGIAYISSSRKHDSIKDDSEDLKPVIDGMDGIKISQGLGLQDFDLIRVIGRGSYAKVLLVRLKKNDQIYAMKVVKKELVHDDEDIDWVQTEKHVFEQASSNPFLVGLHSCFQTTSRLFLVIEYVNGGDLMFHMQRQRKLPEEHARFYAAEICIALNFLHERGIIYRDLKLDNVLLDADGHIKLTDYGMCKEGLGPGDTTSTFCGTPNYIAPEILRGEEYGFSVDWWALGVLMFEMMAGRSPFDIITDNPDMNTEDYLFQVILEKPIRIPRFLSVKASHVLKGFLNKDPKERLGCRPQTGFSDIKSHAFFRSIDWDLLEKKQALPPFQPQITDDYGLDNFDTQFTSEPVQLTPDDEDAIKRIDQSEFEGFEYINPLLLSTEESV
In short: (§3)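 No lipid cofactors and no calcium. Reaction buffer is 20 mM HEPES pH 7.5, 0.01% Triton X-100, 2 mM DTT, with 1 μM PKCθ substrate peptide (N-FL), 5 μM ATP and 5 mM MgCl2. Incubated 1 h at room temperature (n = 2). Electrophoretic mobility shift read-out of P/(P+S); normalized to no-enzyme and no-inhibitor controls.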

[6] = molecular target: T2, Protein kinase C epsilon type (Homo sapiens) (UniProt Q02156); test: Inhibition of N-terminal GST-fused PKCepsilon (1-737) expressed in baculovirus expression system at 30 uM after 1 hr by off-chip mobility shift assay relative to control
T2 sequence (whole entry): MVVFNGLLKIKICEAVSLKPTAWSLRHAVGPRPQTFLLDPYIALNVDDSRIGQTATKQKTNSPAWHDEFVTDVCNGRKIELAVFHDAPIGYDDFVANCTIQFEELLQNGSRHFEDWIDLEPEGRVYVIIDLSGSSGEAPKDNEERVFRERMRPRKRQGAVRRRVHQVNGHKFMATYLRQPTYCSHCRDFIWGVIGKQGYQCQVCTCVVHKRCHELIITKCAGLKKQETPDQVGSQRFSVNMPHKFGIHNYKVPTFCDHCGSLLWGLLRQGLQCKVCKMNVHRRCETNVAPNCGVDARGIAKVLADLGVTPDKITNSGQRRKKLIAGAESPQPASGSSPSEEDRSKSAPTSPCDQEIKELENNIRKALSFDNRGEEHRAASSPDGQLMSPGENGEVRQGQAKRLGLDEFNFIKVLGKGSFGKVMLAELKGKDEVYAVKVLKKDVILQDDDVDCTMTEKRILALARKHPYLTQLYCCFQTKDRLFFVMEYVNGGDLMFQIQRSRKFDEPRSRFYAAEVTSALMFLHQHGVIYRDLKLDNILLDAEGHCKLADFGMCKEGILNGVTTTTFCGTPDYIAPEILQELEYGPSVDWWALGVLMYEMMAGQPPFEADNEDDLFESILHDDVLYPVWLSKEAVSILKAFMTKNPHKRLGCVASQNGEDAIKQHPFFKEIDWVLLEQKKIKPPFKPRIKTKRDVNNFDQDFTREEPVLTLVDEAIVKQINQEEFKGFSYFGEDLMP
In short: (§4)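 Lipid-activated reactions (phosphatidylserine 50 μg/mL, diacylglycerol 5 μg/mL), no CaCl2. Buffer is 20 mM HEPES pH 7.5, 0.01% Triton X-100, 2 mM DTT, with 1 μM N-FL PKCθ substrate peptide, 10 μM ATP and 5 mM MgCl2. Incubated 1 h at room temperature, n = 2. Product ratio P/(P+S) from electrophoretic peak heights, scaled between no-enzyme (100%) and no-inhibitor (0%) controls.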

[7] = molecular target: Protein kinase C iota type (Homo sapiens) (UniProt P41743); test: Inhibition of N-terminal GST-fused PKClota (1-587) expressed in baculovirus expression system at 30 uM after 1 hr by off-chip mobility shift assay relative to control
[8] = molecular target: T1, Protein kinase C zeta type (Homo sapiens); test: Inhibition of N-terminal GST-fused PKCzeta (1-592) expressed in baculovirus expression system at 3 uM after 1 hr by off-chip mobility shift assay relative to control; in short: as §3
[9] = molecular target: T3, Sphingosine kinase 2 (Homo sapiens) (UniProt Q9NRA0); test: Inhibition of N-terminal GST-fused sphingosine kinase 2 (1-618) expressed in baculovirus expression system assessed as inhibition of sphingosine phosphorylation after 1 hr by off-chip mobility shift assay; parameters: concentration or dose not given beside the values; details: concentration not given here
T3 sequence (whole entry): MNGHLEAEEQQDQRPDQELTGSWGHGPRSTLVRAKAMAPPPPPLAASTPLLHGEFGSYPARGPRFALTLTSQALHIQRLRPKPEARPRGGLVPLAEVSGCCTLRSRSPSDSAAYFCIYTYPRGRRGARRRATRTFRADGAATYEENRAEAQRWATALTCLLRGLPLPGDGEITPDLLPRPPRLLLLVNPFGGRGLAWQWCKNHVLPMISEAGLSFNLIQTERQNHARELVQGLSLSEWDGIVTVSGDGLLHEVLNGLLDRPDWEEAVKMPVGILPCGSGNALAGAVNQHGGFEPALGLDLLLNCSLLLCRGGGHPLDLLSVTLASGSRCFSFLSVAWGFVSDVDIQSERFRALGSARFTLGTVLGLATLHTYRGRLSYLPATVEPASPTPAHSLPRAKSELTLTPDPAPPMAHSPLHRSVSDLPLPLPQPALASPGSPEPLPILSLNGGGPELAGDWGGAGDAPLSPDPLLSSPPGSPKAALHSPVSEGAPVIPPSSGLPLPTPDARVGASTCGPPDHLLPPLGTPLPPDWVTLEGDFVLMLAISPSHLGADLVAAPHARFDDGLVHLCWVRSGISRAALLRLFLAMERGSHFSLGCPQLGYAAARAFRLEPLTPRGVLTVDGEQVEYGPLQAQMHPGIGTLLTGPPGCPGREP
In short: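 Glutathione-sepharose-purified GST fusion tested over a concentration series (DMSO stock diluted fourfold in 20 mM HEPES pH 7.5, 0.01% Triton X-100, 2 mM DTT). Reaction: 1 μM sphingosine, 600 μM ATP, 5 mM MgCl2, 1 h at room temperature, n = 4. Electrophoretic P/(P+S) read-out normalized to controls; IC50 fitted.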

[10] = molecular target: Sphingosine kinase 1 (Homo sapiens) (UniProt Q9NYA1); test: Inhibition of N-terminal GST-fused sphingosine kinase 1 (1-384) expressed in baculovirus expression system assessed as inhibition of sphingosine phosphorylation after 1 hr by off-chip mobility shift assay; parameters: concentration or dose not given beside the values; details: concentration not given here
In short: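 GST-fusion enzyme purified on glutathione sepharose. Compound series in DMSO diluted fourfold into 20 mM HEPES pH 7.5, 0.01% Triton X-100, 2 mM DTT. Reaction: 1 μM sphingosine, 25 μM ATP, 5 mM MgCl2, 1 h at room temperature (n = 4). Substrate and product separated electrophoretically; P/(P+S) ratio against no-enzyme and no-inhibitor controls; IC50 from concentration series.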

[11] = molecular target: Protein kinase C delta type (Homo sapiens) (UniProt Q05655); test: Inhibition of N-terminal GST-fused PKCdelta (1-676) expressed in baculovirus expression system at 30 uM after 1 hr by off-chip mobility shift assay relative to control; in short: as §4
[12] = molecular target: Protein kinase C beta type (Homo sapiens) (UniProt P05771); test: Inhibition of N-terminal GST-fused PKCbeta2 (1-673) expressed in baculovirus expression system at 30 uM after 1 hr by off-chip mobility shift assay relative to control
In short: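 Same buffer as the other conventional PKCs (20 mM HEPES pH 7.5, 0.01% Triton X-100, 2 mM DTT), with phosphatidylserine 50 μg/mL, diacylglycerol 5 μg/mL and 50 μM CaCl2. Reaction: 1 μM PKCθ substrate peptide (N-FL), 10 μM ATP, 5 mM MgCl2, 1 h at room temperature, duplicate. Substrate and product separated electrophoretically; inhibition from P/(P+S) versus no-enzyme and no-inhibitor controls.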

[13] = molecular target: Protein kinase C gamma type (Homo sapiens) (UniProt P05129); test: Inhibition of N-terminal GST-fused PKCgamma (1-697) expressed in baculovirus expression system at 30 uM after 1 hr by off-chip mobility shift assay relative to control; in short: as §1
[14] = molecular target: Protein kinase C iota type (Homo sapiens) (UniProt P41743); test: Inhibition of N-terminal GST-fused PKClota (1-587) expressed in baculovirus expression system at 3 uM after 1 hr by off-chip mobility shift assay relative to control

Sequence of Protein kinase C beta type (Homo sapiens) (P05771 2-671 limits assumed): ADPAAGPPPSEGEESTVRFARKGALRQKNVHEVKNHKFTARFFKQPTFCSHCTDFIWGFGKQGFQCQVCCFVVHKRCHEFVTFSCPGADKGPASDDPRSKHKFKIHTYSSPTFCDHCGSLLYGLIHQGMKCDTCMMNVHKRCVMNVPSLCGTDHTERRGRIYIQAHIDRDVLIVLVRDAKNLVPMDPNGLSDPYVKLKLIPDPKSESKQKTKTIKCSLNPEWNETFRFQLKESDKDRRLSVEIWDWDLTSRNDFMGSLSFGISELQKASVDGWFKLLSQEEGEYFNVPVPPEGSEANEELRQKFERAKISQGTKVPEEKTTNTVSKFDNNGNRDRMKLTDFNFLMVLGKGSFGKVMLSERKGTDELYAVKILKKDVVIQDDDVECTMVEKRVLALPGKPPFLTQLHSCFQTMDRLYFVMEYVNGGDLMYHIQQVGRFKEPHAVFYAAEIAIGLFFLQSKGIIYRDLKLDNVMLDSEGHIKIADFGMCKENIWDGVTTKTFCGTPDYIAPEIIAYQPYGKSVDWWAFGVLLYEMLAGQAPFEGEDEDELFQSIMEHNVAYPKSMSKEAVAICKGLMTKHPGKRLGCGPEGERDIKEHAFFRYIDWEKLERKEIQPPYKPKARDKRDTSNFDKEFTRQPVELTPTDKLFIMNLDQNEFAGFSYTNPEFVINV
Sequence of Protein kinase C theta type (Homo sapiens) (Q04759 whole entry, looked up, the tested form may be a part): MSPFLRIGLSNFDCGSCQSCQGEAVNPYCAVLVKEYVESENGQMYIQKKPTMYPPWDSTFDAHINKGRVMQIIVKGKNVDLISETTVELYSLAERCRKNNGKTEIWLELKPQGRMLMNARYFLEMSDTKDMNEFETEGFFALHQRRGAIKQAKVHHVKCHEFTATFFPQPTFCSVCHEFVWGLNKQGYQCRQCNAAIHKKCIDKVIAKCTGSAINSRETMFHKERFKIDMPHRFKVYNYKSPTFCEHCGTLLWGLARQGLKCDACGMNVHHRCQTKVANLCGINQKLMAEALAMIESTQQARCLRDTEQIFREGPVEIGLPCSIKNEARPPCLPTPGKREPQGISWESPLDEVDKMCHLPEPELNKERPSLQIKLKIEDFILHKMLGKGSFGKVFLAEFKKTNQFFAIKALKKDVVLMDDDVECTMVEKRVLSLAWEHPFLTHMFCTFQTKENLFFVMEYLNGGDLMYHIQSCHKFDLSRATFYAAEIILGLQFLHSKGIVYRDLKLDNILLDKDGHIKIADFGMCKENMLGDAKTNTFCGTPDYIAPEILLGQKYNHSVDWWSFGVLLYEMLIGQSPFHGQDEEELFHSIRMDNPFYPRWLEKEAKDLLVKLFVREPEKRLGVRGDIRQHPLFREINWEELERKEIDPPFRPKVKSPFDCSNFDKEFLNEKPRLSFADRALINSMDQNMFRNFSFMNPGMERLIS
Sequence of Protein kinase C eta type (Homo sapiens) (P24723 whole entry, the tested form may be a part): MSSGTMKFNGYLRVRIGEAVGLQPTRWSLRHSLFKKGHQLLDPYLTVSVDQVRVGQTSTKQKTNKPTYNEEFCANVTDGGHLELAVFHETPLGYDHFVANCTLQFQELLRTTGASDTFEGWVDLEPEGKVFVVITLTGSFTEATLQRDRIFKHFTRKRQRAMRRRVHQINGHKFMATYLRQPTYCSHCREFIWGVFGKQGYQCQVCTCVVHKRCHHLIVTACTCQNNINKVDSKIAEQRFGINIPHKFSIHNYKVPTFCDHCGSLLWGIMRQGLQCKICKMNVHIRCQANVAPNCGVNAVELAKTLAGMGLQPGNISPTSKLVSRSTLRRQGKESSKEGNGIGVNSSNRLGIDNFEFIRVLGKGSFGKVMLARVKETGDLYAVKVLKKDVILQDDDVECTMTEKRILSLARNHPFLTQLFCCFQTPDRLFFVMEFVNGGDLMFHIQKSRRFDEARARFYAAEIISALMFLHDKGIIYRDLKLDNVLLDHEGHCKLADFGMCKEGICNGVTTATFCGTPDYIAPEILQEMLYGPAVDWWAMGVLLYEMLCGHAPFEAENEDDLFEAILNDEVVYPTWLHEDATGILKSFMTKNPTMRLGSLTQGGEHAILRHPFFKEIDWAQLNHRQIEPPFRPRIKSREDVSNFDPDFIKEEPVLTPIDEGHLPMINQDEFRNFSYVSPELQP
Sequence of Protein kinase C delta type (Homo sapiens) (Q05655 whole entry, looked up, the tested form may be a part): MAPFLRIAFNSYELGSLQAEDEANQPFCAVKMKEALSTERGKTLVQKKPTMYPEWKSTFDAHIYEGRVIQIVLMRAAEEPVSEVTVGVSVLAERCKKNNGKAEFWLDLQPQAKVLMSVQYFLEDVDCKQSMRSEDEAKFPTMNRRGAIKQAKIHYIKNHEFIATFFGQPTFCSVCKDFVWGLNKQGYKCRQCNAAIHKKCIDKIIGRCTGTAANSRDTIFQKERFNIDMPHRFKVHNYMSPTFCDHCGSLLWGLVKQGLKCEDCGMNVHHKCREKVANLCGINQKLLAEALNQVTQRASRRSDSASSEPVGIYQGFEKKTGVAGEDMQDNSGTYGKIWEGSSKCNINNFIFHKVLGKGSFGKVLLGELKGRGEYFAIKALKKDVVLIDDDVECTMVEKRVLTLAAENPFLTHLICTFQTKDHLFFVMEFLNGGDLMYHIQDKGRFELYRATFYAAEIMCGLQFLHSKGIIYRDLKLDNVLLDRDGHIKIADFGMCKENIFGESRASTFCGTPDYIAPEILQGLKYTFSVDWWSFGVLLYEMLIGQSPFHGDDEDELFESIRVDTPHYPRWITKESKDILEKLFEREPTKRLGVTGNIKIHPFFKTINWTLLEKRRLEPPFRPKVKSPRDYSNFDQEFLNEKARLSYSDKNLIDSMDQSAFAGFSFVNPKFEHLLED
Sequence of Sphingosine kinase 1 (Homo sapiens) (Q9NYA1 whole entry, the tested form may be a part): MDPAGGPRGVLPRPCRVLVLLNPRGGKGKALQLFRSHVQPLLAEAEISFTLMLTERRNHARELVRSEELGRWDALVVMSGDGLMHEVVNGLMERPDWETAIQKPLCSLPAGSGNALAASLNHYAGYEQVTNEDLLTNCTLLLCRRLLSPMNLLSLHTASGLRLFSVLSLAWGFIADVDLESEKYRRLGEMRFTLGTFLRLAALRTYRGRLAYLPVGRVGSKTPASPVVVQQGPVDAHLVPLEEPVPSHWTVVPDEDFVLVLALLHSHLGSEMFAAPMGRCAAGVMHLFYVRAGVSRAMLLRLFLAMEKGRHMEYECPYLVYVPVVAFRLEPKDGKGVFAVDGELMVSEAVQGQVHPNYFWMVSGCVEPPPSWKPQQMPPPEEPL

## CCCCCCCCCCCCCC[C@@H]1OC[C@@H](N)[C@@H]1O
[1]
  inhibition: 33.1%
[2]
  inhibition: 45.1%
[3]
  inhibition: 37.1%
[4]
  inhibition: 47%
[5]
  inhibition: 99.8%
[6]
  inhibition: 29.2%
[7]
  inhibition: 94.8%
[8]
  inhibition: 50%
[9]
  inhibition: 0.48%
[10]
  inhibition: 0.94%
[11]
  inhibition: 67.5%
[12]
  inhibition: 22.9%
[13]
  inhibition: 48.5%
[14]
  inhibition: 50%

## CCCCCCCCCCCCCC[C@@H]1OC[C@@H](N)[C@H]1O
[9]
  inhibition: 50%
[10]
  inhibition: 50%

## CCCCCCCCCCCCCC[C@H]1OC[C@H](N)[C@@H]1O
[9]
  inhibition: 50%
[10]
  inhibition: 50%

## CCCCCCCCCCCCC/C=C/[C@@H](O)[C@H](CO)N(C)C
[1]
  inhibition: 35%
[2]
  inhibition: 68.5%
[3]
  inhibition: 47.1%
[4]
  inhibition: 43.8%
[5]
  inhibition: 99.1%
[6]
  inhibition: 40.4%
[7]
  inhibition: 100%
[9]
  inhibition: 50%
[10]
  inhibition: 50%
[11]
  inhibition: 83.9%
[12]
  inhibition: 44.3%
[13]
  inhibition: 49.2%

## CCCCCCCCCCCCCC[C@H]1OC[C@@H](N)[C@@H]1O
[1]
  inhibition: 34%
[2]
  inhibition: 79.2%
[3]
  inhibition: 51.2%
[4]
  inhibition: 55.4%
[5]
  inhibition: 99.5%
[6]
  inhibition: 26.3%
[7]
  inhibition: 99.9%
[8]
  inhibition: 50%
[9]
  inhibition: 1.8%
[10]
  inhibition: 0.59%
[11]
  inhibition: 96.2%
[12]
  inhibition: 43.9%
[13]
  inhibition: 47.6%
[14]
  inhibition: 50%

## CCCCCCCCCCCCCC[C@H]1OC[C@@H](N)[C@H]1O
[9]
  inhibition: 50%
[10]
  inhibition: 50%

## CCCCCCCCCCCCCC[C@@H]1OC[C@H](N)[C@@H]1O
[1]
  inhibition: 32.7%
[2]
  inhibition: 48.5%
[3]
  inhibition: 39.8%
[4]
  inhibition: 56.6%
[5]
  inhibition: 100%
[6]
  inhibition: 37.4%
[7]
  inhibition: 98.5%
[8]
  inhibition: 50%
[9]
  inhibition: 6.6%
[10]
  inhibition: 4.6%
[11]
  inhibition: 69.6%
[12]
  inhibition: 27.9%
[13]
  inhibition: 48.6%
[14]
  inhibition: 50%

## CCCCCCCCCCCCCC[C@@H]1OC[C@H](N)[C@H]1O
[9]
  inhibition: 50%
[10]
  inhibition: 50%

## CCCCCCCCCCCCCC[C@H]1OC[C@H](N)[C@H]1O
[9]
  inhibition: 50%
[10]
  inhibition: 50%
